# Published values collected from several papers.
# Protocols differ between the studies behind these lines.
# HTR2B: 5-hydroxytryptamine receptor 2B (HTR2B, Homo sapiens, UniProt P41595)
# HTR2C: 5-hydroxytryptamine receptor 2C (HTR2C, Homo sapiens, UniProt P28335)
Structure (SMILES),target,test,setting,measurement,value
Nc1ncnc2c1ncn2[C@@H]1O[C@H](C[C@@H](N)CC[C@H](N)C(=O)O)[C@@H](O)[C@H]1O,"mRNA cap guanine-N(7) methyltransferase (RNMT, Homo sapiens, UniProt O43148)","enzyme activity, inhibitor",50 µM,inhibition,85.3%
COc1cc2c3c(c1OC)-c1c(cccc1OC)CC3N(C)CC2 (racemic),HTR2B,"ligand displacement, radioligand",10 µM,inhibition,86%
CN1CCC[C@H]1c1cccnc1,"Neuronal acetylcholine receptor; alpha3/beta4 (Rattus norvegicus, UniProt P04757+P12392)","ligand displacement, radioligand",50 µM,inhibition,65.5%
COc1cc2cc3c4c(cc(OC)c(OC)c4c2cc1OC)CCN3C,HTR2C,"ligand displacement, radioligand",10 µM,inhibition,-1%
COc1cc(C(F)(F)F)c(OC)cc1C1CCCNC1 (stereo not drawn),HTR2C,"G protein activation, agonist, BRET",,Emax,85%
COc1cc2c3c(c1OC)-c1c(OC)ccc(Br)c1CC3N(C)CC2 (stereo not drawn),HTR2B,"ligand displacement, radioligand",10 µM,inhibition,88%
CC(C)CC(=O)OC[C@H]1O[C@@](C#N)(c2ccc3c(N)ncnn23)[C@H](O)[C@@H]1O,HTR2C,cell-free assay,20 µM,inhibition,10%
[2H]c1c([2H])c([C@]2([2H])CCCN2C(=O)C(C)(C)Oc2ccc3cn[nH]c3c2)c([2H])c([2H])c1C([2H])([2H])[2H],"BMP-2-inducible protein kinase (BMP2K, Homo sapiens, UniProt Q9NSY1)","binding, competition with immobilised ligand",1 µM,remaining binding,77%
c1cncc([C@@H]2CCCN2)c1,HTR2C,ligand displacement,50 µM,inhibition,-12.7%
